Measured values as given in ChEMBL document CHEMBL1157314, “Antibacterial, partially acetylated oligorhamnosides from Cleistopholis patens” (2006).
Values after ≈ are worked out from the molar mass of the structure shown. Active and inactive are the calls of the source. No cut-off for these calls is given here.

What was measured:
Staphylococcus aureus [1] = assay: Antibacterial activity against methicillin-resistant Staphylococcus aureus ATCC 33591 after 24 hrs by broth microdilution method; format: functional; conditions: for MIC: ATCC 33591, 24 h
How it was run: (§1)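 Broth microdilution following NCCLS M7-A6 (2003), with inoculum at the recommended densities. Isolates were placed into panel wells with an autoinoculator and grown in cation-adjusted Mueller-Hinton broth at 35°C in ambient air for overnight to 24 h. Panels were read by eye, and the MIC was taken as no visible growth.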

Staphylococcus aureus [2] = assay: Antibacterial activity against methicillin-resistant Staphylococcus aureus 78-13607A after 24 hrs by broth microdilution method; format: functional; how it was run: as §1

| SMILES | MIC (Staphylococcus aureus [1]) [µg/mL] | MIC (Staphylococcus aureus [2]) [µg/mL] | Activity (Staphylococcus aureus [1]) | Activity (Staphylococcus aureus [2]) |
| --- | --- | --- | --- | --- |
| Cc1onc(-c2ccccc2)c1C(=O)N[C@@H]1C(=O)N2[C@@H]1SC(C)(C)[C@@H]2C(=O)O [OXACILLIN] | > 8 | 8 (≈ 19.9 µM) |  |  |
| CCCCCCCCCCCCO[C@@H]1O[C@@H](C)[C@H](O[C@@H]2O[C@@H](C)[C@H](OC(C)=O)[C@@H](O[C@@H]3O[C@@H](C)[C@H](OC(C)=O)[C@@H](O[C@@H]4O[C@@H](C)[C@H](O)[C@@H](OC(C)=O)[C@H]4O)[C@H]3OC(C)=O)[C@H]2O)[C@@H](O)[C@H]1O | 8 (≈ 8.52 µM) | 16 (≈ 17 µM) |  |  |
| C/C(=C\C(=O)OCCCCCCCCC(=O)O)C[C@@H]1OC[C@H](C[C@@H]2O[C@H]2[C@@H](C)[C@H](C)O)[C@@H](O)[C@H]1O |  |  | Active | Active |
